Consider 25 compounds from ChEMBL document CHEMBL4364260, “Discovery of Ziresovir as a Potent, Selective, and Orally Bioavailable Respiratory Syncytial Virus Fusion Protein Inhibitor” (J Med Chem, 2019).

A short description of series [1]: Cytotoxicity against human Hep2 cells assessed as reduction in cell viability after 5 days by CCK-8 assay. The format is cell-based. The conditions noted are these: HEp-2 cells. An outline of the steps: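 Uninfected HEp-2 cells (6000/well) were incubated 5 days with serially diluted compound. Viability was read by CCK-8, and CC50 is the concentration toxic to 50% of cells.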
A general note: Formazan colour is commonly taken as a measure of viable cells.

The nature of series [2]: Antiviral activity against Human respiratory syncytial virus A strain Long infected in human Hep2 cells assessed as reduction in virus induced cytopathic effect in presence of 10% FBS after 5 days by CCK-8 assay. The format is functional, cell-based. The conditions noted are these: HEp-2, 120 h. A digest of the protocol: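 HEp-2 cells seeded at 6000/well and infected the next day at MOI 0.02, a dose that gives about 90% CPE by day 5. Serial compound dilutions were present throughout, in standard medium with 10% FBS. Viability was read by CCK-8 at day 5, and EC50 is the concentration that cuts CPE by 50%.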
A general note: Protection from cytopathic effect is a common read-out in antiviral testing.

Series [3] is described as follows: Therapeutic index, ratio of CC50 of human Hep2 cells to EC50 for antiviral activity against human respiratory syncytial virus long strain infected in human Hep2 cells after 5 days by CCK-8 assay. The format is toxicity, cell-based. The conditions noted are these: HEp-2 cells, read-out: Ratio CC50/EC50. An outline of the steps:
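TI is CC50 over EC50. CC50 comes from uninfected HEp-2 cells; EC50 from 50% reduction of RSV Long CPE in HEp-2 cells (MOI 0.02, 5 days). Both were read by CCK-8 viability.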

Series [4] in a line: Oral bioavailability in Wistar-Han rat at 10 mg/kg administered as single dose via gavage and measured up to 24 hrs by LC/MS/MS analysis. The format is ADME, organism-based. The settings on record: in vivo. An outline of the steps:
(§1)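 Male Wistar-Han rats, single dose, 2 mg/kg iv and 10 mg/kg po, run by standard procedures.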

Series [5] in a line: AUC (0 to 24 hrs) in Wistar-Han rat at 10 mg/kg, po administered as single dose via gavage and measured up to 24 hrs by LC/MS/MS analysis. Also noted: dose 10 mg/kg, time < 24 hr, route oral. The format is ADME, organism-based. The conditions noted are these: in vivo. An outline of the steps:
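Single-dose PK in male Wistar-Han rats at 2 mg/kg iv or 10 mg/kg po, as a solution in 5% DMSO, 40% PEG400 and 55% 0.9% sodium chloride.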

A short description of series [6]: Volume of distribution at steady state in Wistar-Han rat at 2 mg/kg, iv or 10 mg/kg, po administered as single dose via gavage and measured up to 24 hrs by LC/MS/MS analysis. The settings on record: in vivo, read-out: Vdss. The format is ADME, organism-based. An outline of the steps:
as §1

Series [7] can be described thus: Half-life in Wistar-Han rat at 2 mg/kg, iv administered as single dose and measured up to 24 hrs by LC/MS/MS analysis. The format is ADME, organism-based. The settings on record: in vivo. An outline of the steps: as §1
Series [8] can be described thus: Plasma clearance in Wistar-Han rat at 2 mg/kg, iv or 10 mg/kg, po administered as single dose via gavage and measured up to 24 hrs by LC/MS/MS analysis. The format is ADME, organism-based. A digest of the protocol: as §1

What is called CC50 is the concentration at which the toxic effect on the cells reaches its halfway point. A word on the EC50: it is the concentration at which the effect is half-maximal. Consider `COc1ccc2c(c1)CN(c1cc(NCC3(N)COC3)c3cc(C)ccc3n1)CCS2(=O)=O`, for which the CC50 at 120 h in series [1] stood at 90000 nM. Further, the EC50 in series [2] is 3 nM. Besides, in series [3], the selectivity ratio at 120 h is 30000.

For `Cc1ccc2nc(N3CCS(=O)(=O)c4ccccc4C3)nc(NCC(C)(C)N)c2c1`, in series [1], the 50% cytotoxic concentration (CC50) at 120 h was found to be 20000 nM. In series [2], the EC50 was found to be 16 nM. Further, the selectivity ratio at 120 h in series [3] was 1250.

For `Cc1ccc2nc(N3CCS(=O)(=O)c4ccccc4C3)nc(NCC3(N)CC3)c2c1`, the cytotoxic concentration (CC50) at 120 h in series [1] was 13000 nM. For the same compound, in series [2], the 50% effective concentration (EC50) came to 4 nM. The selectivity ratio at 120 h in series [3] is 3250.

`COc1cccc2c1S(=O)(=O)CCN(c1cc(NCC3(N)COC3)c3cc(C)ccc3n1)C2`: in series [1], the CC50 at 120 h was more than 100000 nM. Also, the EC50 in series [2] is 350 nM. Also, in series [3], the selectivity ratio at 120 h is more than 286.

Consider `Cc1ccc2c(c1)S(=O)(=O)CCN(c1cc(NCC3(N)COC3)c3ccccc3n1)C2`, for which, in series [1], the CC50 at 120 h was determined as 95000 nM. For the same compound, in series [2], the 50% effective concentration (EC50) turned out to be 74 nM. For the same compound, the selectivity ratio at 120 h in series [3] was 1280.

Regarding `NC1(CNc2cc(N3CCS(=O)(=O)c4ccccc4C3)nc3ccc(Cl)cc23)COC1`, the half-maximal cytotoxic concentration (CC50) at 120 h in series [1] was 87000 nM. In series [2], the half-maximal effective concentration (EC50) stood at 34 nM. Further, the selectivity ratio at 120 h in series [3] is 2560.

With `Cc1ccc2nc(N3CCS(=O)(=O)c4ccc(O)cc4C3)cc(NCC3(N)COC3)c2c1`, the CC50 at 120 h in series [1] is more than 100000 nM. Moreover, in series [2], the EC50 is 0.8 nM. For the same compound, the selectivity ratio at 120 h in series [3] is more than 125000.

For `COc1ccc2c(c1)S(=O)(=O)CCN(c1cc(NCC3(N)COC3)c3ccccc3n1)C2`, the 50% cytotoxic concentration (CC50) at 120 h in series [1] is more than 100000 nM. Also, the concentration giving a half-maximal response (EC50) in series [2] worked out at 8 nM. Besides, the selectivity ratio at 120 h in series [3] is more than 12500.

As for `Cc1ccc2nc(N3CCS(=O)(=O)c4cc(F)ccc4C3)cc(NCC3(N)COC3)c2c1`, the CC50 at 120 h in series [1] was found to be 79000 nM. In addition, the EC50 in series [2] was 10 nM. The selectivity ratio at 120 h in series [3] was 7900.

Take `COc1ccc2c(c1)S(=O)(=O)CCN(c1cc(NCC3(N)COC3)c3cc(C)ccc3n1)C2`: in series [1], the 50% cytotoxic concentration (CC50) at 120 h turned out to be 92000 nM. Further, the EC50 in series [2] turned out to be 1 nM. Moreover, in series [3], the selectivity ratio at 120 h was 92000.

With `CC(C)(O)c1ccc2nc(N3CCS(=O)(=O)c4ccccc4C3)cc(NCC3(N)COC3)c2c1`, the CC50 at 120 h in series [1] was more than 100000 nM. In addition, the half-maximal effective concentration (EC50) in series [2] is more than 100000 nM. The selectivity ratio at 120 h in series [3] is less than 1.

With `Cc1ccc2nc(N3CCS(=O)(=O)c4cc(Cl)ccc4C3)cc(NCC3(N)COC3)c2c1`, the CC50 at 120 h in series [1] came out at 15000 nM. Further, the concentration giving a half-maximal response (EC50) in series [2] came out at 27 nM. The selectivity ratio at 120 h in series [3] stood at 560.

Take `NC1(CNc2cc(N3CCS(=O)(=O)c4ccccc4C3)nc3ccc(CO)cc23)COC1`: the CC50 at 120 h in series [1] is more than 100000 nM. Also, the EC50 in series [2] turned out to be 2 nM. Further, the selectivity ratio at 120 h in series [3] was more than 50000.

As to `NC1(CNc2cc(N3CCS(=O)(=O)c4ccccc4C3)cc3ccccc23)COC1`, the CC50 at 120 h in series [1] came out at 71000 nM. In addition, the 50% effective concentration (EC50) in series [2] is more than 31600 nM. For the same compound, the selectivity ratio at 120 h in series [3] is less than 2.

On to `Cc1ccc2nc(N3CCS(=O)(=O)c4ccccc4C3)cc(NCC3(N)COC3)c2c1F`, for which, in series [1], the CC50 at 120 h was 93000 nM. For the same compound, the 50% effective concentration (EC50) in series [2] amounted to 23 nM. For the same compound, the selectivity ratio at 120 h in series [3] turned out to be 4040.

Turning to `Cc1cc2c(NCC3(N)COC3)cc(N3CCS(=O)(=O)c4ccccc4C3)nc2c(F)c1F`, the CC50 at 120 h in series [1] worked out at 53000 nM. For the same compound, in series [2], the half-maximal effective concentration (EC50) stood at 510 nM. For the same compound, the selectivity ratio at 120 h in series [3] was 104.

The term bioavailability denotes dose-corrected exposure relative to a reference, in per cent. The AUC(0-t) is exposure summed from dosing to a finite time, without extrapolation to infinity. As usually defined, the half-life is the time needed for the level to fall by half in the phase considered. A high value points to slow decline. The compound `Cc1ccc2nc(N3CCS(=O)(=O)c4ccccc4C3)cc(NCC3(N)COC3)c2c1` registered a bioavailability in series [4] of 13%. This compound also registered an exposure AUC(0-t) at 24 h in series [5] of 442 ng·h/mL. Besides, the Vd in series [6] turned out to be 4.1 L/kg. In series [1], the CC50 at 120 h was more than 100000 nM. In series [7], this compound gave a half-life of 1.7 h. Further, the EC50 in series [2] stood at 2 nM. Besides, the selectivity ratio at 120 h in series [3] was more than 50000. This compound also displayed a clearance in series [8] of 51 mL/min/kg.

For `Cc1ccc2nc(N3CCS(=O)(=O)c4c(F)cccc4C3)cc(NCC3(N)COC3)c2c1`, the CC50 at 120 h in series [1] turned out to be 35000 nM. In addition, the EC50 in series [2] was found to be 3 nM. For the same compound, the selectivity ratio at 120 h in series [3] is 11700.

With `NC1(CNc2cc(N3CCS(=O)(=O)c4ccccc4C3)nc3ccncc23)COC1`, in series [1], the 50% cytotoxic concentration (CC50) at 120 h is 99000 nM. For the same compound, in series [2], the EC50 stood at 12 nM. In addition, in series [3], the selectivity ratio at 120 h stood at 8250.

As for `Cc1cc2c(NCC3(N)COC3)cc(N3CCS(=O)(=O)c4ccccc4C3)nc2cc1F`, in series [1], the CC50 at 120 h was found to be 64000 nM. The EC50 in series [2] worked out at 21 nM. Besides, the selectivity ratio at 120 h in series [3] is 3050.

As for `Cc1ccc2cc(N3CCS(=O)(=O)c4ccccc4C3)nc(NCC3(N)COC3)c2c1`, the cytotoxic concentration (CC50) at 120 h in series [1] amounted to 81000 nM. The 50% effective concentration (EC50) in series [2] stood at 220 nM. Besides, the selectivity ratio at 120 h in series [3] was 370.

With `Cc1ccc2nc(N3CCS(=O)(=O)c4ccc(F)cc4C3)cc(NCC3(N)COC3)c2c1`, in series [1], the CC50 at 120 h stood at 93000 nM. In series [2], the EC50 is 72 nM. Further, the selectivity ratio at 120 h in series [3] came out at 1290.

In the case of `Cc1ccc2nc(N3CCS(=O)(=O)c4ccccc4C3)nc(NCC3(N)CCC3)c2c1`, the cytotoxic concentration (CC50) at 120 h in series [1] was found to be 21000 nM. In series [2], the EC50 came to 100 nM. For the same compound, the selectivity ratio at 120 h in series [3] came to 210.

`Cc1ccc2c(c1)S(=O)(=O)CCN(c1cc(NCC3(N)COC3)c3cc(C)ccc3n1)C2`: in series [1], the CC50 at 120 h turned out to be 91000 nM. In addition, the EC50 in series [2] is 5 nM. The selectivity ratio at 120 h in series [3] came out at 18200.

On to `NC1(CNc2nc(N3CCS(=O)(=O)c4ccccc4C3)nc3ccccc23)COC1`, for which the CC50 at 120 h in series [1] is more than 100000 nM. Besides, the EC50 in series [2] was 20 nM. Further, the selectivity ratio at 120 h in series [3] is more than 5000.
